From PMC11292830 (ACS Omega, 2024)
Bridges are numbered along the chain shown (N, C = ends). Where no end group is shown, it is not given here.

What was measured:
[1] = Native mass spectrometry of oligomeric state; format: physicochemical; details: 50 mM ammonium acetate (pH 6.9), native ESI-MS, column bypassed
How it was run: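 Intact-mass LC/MS on a QTof instrument fed by UHPLC, with the column bypassed to capture the full oligomer profile. Test compound was in 50 mM ammonium acetate (pH 6.9) under native conditions. Electrospray in positive ionization mode; source temperature 300 °C; ion spray voltage 5500 V. Spectra were inspected over the expected regions for larger oligomers.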

[2] = cited from earlier work
[3] = Differential scanning calorimetry of the oligomers; format: physicochemical; details: DSC, 10 mg/mL in 20 mM Tris-HCl pH 7.5, 100 mM NaCl, 4 to 110 °C at 1 °C/min, 3 atm, first scan
[4] = FRET assay in solution of Cy3- and Cy5-labeled peptides; format: physicochemical; details: 100 nM Cy3-labeled plus 100 nM Cy5-labeled peptide in PBS, excitation of Cy3 at 490 nm, microplate reader, n = 3

## LKKLCLKLKKLCKLAG (disulfide 5-12 (inferred)) [LK-3]
[1]
  oligomeric state by native mass spectrometry: prefers to form oligomers
[2]
  molecularity of the oligomer by SEC-MALS: tetramer of dimers
[3]
  melting temperature (Tm2): 63.8 °C
[4]
  FRET efficiency: 0.36
